Compound activity deposited in PubChem by several laboratories.
Most compounds without a hit are left out; they make up all but 5.5% or so of the library.
STAT1 inh = inhibitors of IFN-gamma induced STAT1 signaling. NIH 3T3 STAT1-luciferase reporter, luminescence. inhibition, % at 5.5 µM. AID 920. 200,000 compounds, 0.35% hits;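 active = inhibition above a set limit, the mean inhibition across all tested compounds plus 3 SD, cut at about 34% in these data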;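 also: 0% = IFN-gamma with DMSO and 100% = IFN-gamma with 300 µM nifuroxazide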
HSV augment = increases HSV replication in cells; HSV replication augmentation in cells, fold increase; maximum fold increase; 220,000 compounds, 0.005% hits; AID 1956; in the data active = maximum fold increase above about 1.5; tested in PC3 cells
STAT3 inh = reduces IL-6 driven STAT3 reporter signal | U3A cells, IL-6 STAT3-luciferase reporter, luminescence; host cell line lacks STAT1 | inhibition, % at 5.5 µM | 190,000 compounds, 0.89% hits | AID 862;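 active = inhibition above the mean inhibition across all screened compounds plus 3 SD, cut at about 44% in these data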;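 also: 0% = DMSO only wells and 100% = 100 µM nifuroxazide control wells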
Cl transport mod = KCC2 (human) Cl- transport modulation. B-score of Tl+ flux slope (higher = more flux/activation; lower = inhibition) at 10 µM. KCC2 cells, thallium flux FluoZin-2 fluorescence. 190,000 compounds, 2.2% hits. Q9H2X9;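 active = thallium flux slope and its plate-corrected score both differing from the plate sample mean at a set confidence after two filtering rounds, in either direction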;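 also: slope of fluorescence scaled to starting intensity during 10 to 20 s after thallium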
Target sequence (Q9H2X9 whole entry, looked up): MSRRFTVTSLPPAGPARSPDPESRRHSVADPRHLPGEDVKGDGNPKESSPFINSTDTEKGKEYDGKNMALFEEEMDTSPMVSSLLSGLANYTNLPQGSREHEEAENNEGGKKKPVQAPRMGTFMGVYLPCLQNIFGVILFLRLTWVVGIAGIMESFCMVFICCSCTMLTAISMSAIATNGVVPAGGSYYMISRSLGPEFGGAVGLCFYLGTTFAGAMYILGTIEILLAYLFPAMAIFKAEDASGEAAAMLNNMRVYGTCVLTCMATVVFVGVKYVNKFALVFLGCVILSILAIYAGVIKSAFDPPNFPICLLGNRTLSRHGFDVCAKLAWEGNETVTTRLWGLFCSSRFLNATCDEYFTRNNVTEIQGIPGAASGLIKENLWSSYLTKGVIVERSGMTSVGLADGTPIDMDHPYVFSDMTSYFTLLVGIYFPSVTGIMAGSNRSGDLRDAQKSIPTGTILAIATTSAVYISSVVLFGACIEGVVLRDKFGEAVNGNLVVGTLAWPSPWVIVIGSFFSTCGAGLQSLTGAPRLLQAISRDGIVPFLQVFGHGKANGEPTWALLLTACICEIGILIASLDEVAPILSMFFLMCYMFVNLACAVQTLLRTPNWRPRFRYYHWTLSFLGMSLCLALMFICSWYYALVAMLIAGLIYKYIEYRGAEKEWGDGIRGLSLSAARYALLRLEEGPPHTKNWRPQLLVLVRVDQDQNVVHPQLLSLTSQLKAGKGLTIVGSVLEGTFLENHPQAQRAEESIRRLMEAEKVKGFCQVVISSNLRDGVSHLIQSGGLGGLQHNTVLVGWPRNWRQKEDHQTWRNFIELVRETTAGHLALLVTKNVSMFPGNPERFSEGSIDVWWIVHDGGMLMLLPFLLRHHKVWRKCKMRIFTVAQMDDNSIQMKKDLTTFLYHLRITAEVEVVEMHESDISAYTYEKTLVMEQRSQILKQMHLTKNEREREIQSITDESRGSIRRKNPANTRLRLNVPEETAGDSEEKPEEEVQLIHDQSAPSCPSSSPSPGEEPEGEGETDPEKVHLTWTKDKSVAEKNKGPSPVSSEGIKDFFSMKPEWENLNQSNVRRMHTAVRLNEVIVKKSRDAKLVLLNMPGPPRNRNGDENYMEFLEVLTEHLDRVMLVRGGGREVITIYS
STAT3 act-1 = activators of IL-6 induced STAT3 signaling. U3A cells, IL-6 STAT3-luciferase reporter, luminescence; 100% = signal with IL-6 EC80 alone. activation (% of control), % at 5.6 µM. 190,000 compounds, 0.91% hits. AID 871;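 active = activation above the screen-wide mean of compound activation plus 3 SD, cut at about 130% in these data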;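 also: 0% = background luminescence of wells with medium and substrate only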
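Assay system – human STAT1-deficient U3A cells with stable STAT3-luciferase reporter · Also added – IL-6 (33 ng/mL) · Schedule – compound 1 h, then IL-6 6 h at 37 °C · Technique – reporter luminescence signal · Evaluation – % activation versus median of IL-6-stimulated wells · Benchmarks – IL-6-only wells as 100% reference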
STAT1 act-1 = increases IFN-gamma driven STAT1 reporter signal. NIH 3T3 STAT1-luciferase reporter, luminescence; 100% = IFN-gamma alone, no compound. activation (% of control), % at 5.5 µM. 200,000 compounds, 2.6% hits. AID 932;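 active = activation above the screen-wide mean activation plus 3 SD, cut at about 130% in these data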;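 also: raw ratio to IFN-gamma control signal so 100% means no change and 0% no light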
STAT3 act-2 = confirmation of STAT3 signaling activators | 1,200 compounds, 64% hits | AID 1267 | shares compounds with STAT3 act-1 | potentiation (% of control), % at 5.7 µM | U3A STAT3-luciferase reporter, IL-6 potentiation, luminescence; U3A cells lack STAT1; 100 means same as IL-6 alone;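 active = percent activation of the STAT3 luciferase reporter above a set limit taken from the earlier primary screen, cut at about 130% in these data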;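 also: 0% = background signal of medium plus substrate and 100% = median of IL-6 with DMSO wells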
NFkB act STAT3ct = counter-screen for STAT3 activators: NF-kappaB activation. shares compounds with STAT3 act-1. human cells, NF-kappaB reporter activation. activation (% of control), % at 5.7 µM. 1,200 compounds, 11% hits; in the data active = activation above about 120%;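 also: reporter induced by TNF-alpha stimulation; 100% = median of stimulated DMSO wells and 0% = no signal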
STAT1 act-2 = STAT1 activation in STAT3 activator counter-screen | 1,200 compounds, 13% hits | activation (% of control), % at 5.7 µM | shares compounds with STAT3 act-1 | NIH 3T3 STAT1-luciferase reporter, IFN-gamma, luminescence | AID 1318;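 active = activation above the solvent-only control well mean plus 3 SD, set per screening run, cut at about 120% in these data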;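 also: 100% = IFN-gamma with DMSO median signal so 100% means no change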
* = called active by the depositor; i = inactive; ? = inconclusive; / = no result shown.

SMILES | STAT1 inh | HSV augment | STAT3 inh | Cl transport mod | STAT3 act-1 | STAT1 act-1 | STAT3 act-2 | NFkB act STAT3ct | STAT1 act-2
COc1ccccc1N1CCN(C(=O)CCCN2C(=O)c3cccc4cccc(c34)C2=O)CC1 | -13 | i | 4 | -1.5 | 93 | 112 | / | / | /
COc1ccc(-c2csc(NC(=O)CSc3nc(SC)ns3)n2)cc1 | -14 | i | -47 | -0.35 | 137* | 113 | 140* | 99 | 114
COc1cc2c(cc1NC(=O)C(C)OC(=O)C1CC(=O)N(Cc3ccco3)C1)oc1ccccc12 (stereo unspecified) | -26 | i | -65 | -0.8 | 154* | 124 | 147* | 118 | 122*
COc1ccc(C(=O)c2cc([N+](=O)[O-])ccc2N2CCOCC2)cc1 | -20 | i | -74 | -0.33 | 163* | 118 | 125 | 172* | 141*
COC(=O)c1oc2ccc(OC)cc2c1N | -7 | i | 10 | 0.57 | 95 | 108 | / | / | /
O=C(NC(=S)Nc1nc2c(s1)CCCC2)c1ccccc1 | -24 | i | -61 | 11* | 148* | 121 | 206* | 142* | 200*
Cc1csc2c(=O)[nH]cnc12 | 4 | i | 6 | 1.3 | 97 | 96 | / | / | /
CCOC(=O)CN1C(=O)C(O)(c2c(C)[nH]c3ccccc23)c2ccccc21 (stereo unspecified) | 9 | / | -75 | / | 167* | 91 | 126 | 107 | 94
CC(C)NC(=O)COC(=O)/C=C/c1ccco1 | -7 | i | 0 | 0.084 | 102 | 106 | / | / | /
COc1ccc(C(=O)Nc2ccccc2C(=O)NC(Cc2c[nH]c3ccccc23)C(=O)O)cc1 (stereo unspecified) | 8 | i | -44 | -0.9 | 138* | 92 | 123 | 100 | 94
CC1=CCC2C(=O)N(CCc3c[nH]c4ccccc34)C(=O)C2C1 (stereo unspecified) | 5 | i | -48 | / | 142* | 92 | 127 | 101 | 97
O=C(CCC(=O)c1ccccc1)NCCc1c[nH]c2ccccc12 | 9 | i | 14 | -0.23 | 92 | 92 | / | / | /
CC(=O)c1ccc(NC(=O)/C=C/c2ccc(C)cc2)cc1 | -8 | i | 9 | -0.55 | 91 | 107 | / | / | /
O=C(COc1ccccc1Cl)Nc1cc(Cl)ccc1O | 2 | i | -74 | 0.55 | 166* | 96 | 161* | 100 | 94
O=c1c2cc(NC(=S)NCc3ccccn3)ccc2nc2n1CCCCC2 | -3 | i | 4 | -0.34 | 98 | 100 | / | / | /
COc1ccccc1C(=O)NNC(=O)c1ccncc1 | -3 | i | -4 | 1.3 | 105 | 102 | / | / | /
CC(=O)c1c(-c2ccc(C)cc2)nc2c3ccccc3ccn12 | -3 | i | -44 | -1.3 | 142* | 99 | 143* | 101 | 102
COc1ccc(Cn2c(O)c(/C=N/NC(=O)c3cccnc3)c3ccccc3c2=O)cc1 | 11 | ? | 2 | -2.3 | 106 | 88 | / | / | /
CCC(=O)Nc1cccc(NC(=S)NC(=O)c2ccc(Cl)cc2Cl)c1 | -25 | i | -5 | 0.46 | 103 | 122 | / | / | /
Cn1c(-c2c(N)n(CCCc3ccccc3)c3nc4ccccc4nc23)nc2ccccc21 | 7 | i | -54 | -0.057 | 152* | 94 | 136* | 97 | 96
O=C1NCCCC2c3c(cc(Br)c(O)c3Br)OC12N1CCOCC1 (stereo unspecified) | -4 | i | 12 | / | 91 | 104 | / | / | /
CCOc1ccc(C(=O)c2cc([N+](=O)[O-])ccc2N2CCOCC2)cc1 | -25 | / | -68 | 0.12 | 166* | 122 | 127 | 165* | 132*
CN1/C(=C\C=Nc2ccc3ccccc3c2)C(C)(C)c2ccccc21 | 8 | i | -43 | / | 148* | 92 | 119 | 105 | 94
O=C(c1ccco1)N1CCN(c2nc(-c3ccc(F)cc3)cs2)CC1 | 1 | i | 13 | -1.7 | 93 | 99 | / | / | /
O=C(Nc1ccccc1O)c1csc2c1CCCC2 | -8 | i | -55 | 0.76 | 151* | 105 | 149* | 118 | 97
SMILES | STAT1 inh | HSV augment | STAT3 inh | Cl transport mod | STAT3 act-1 | STAT1 act-1 | STAT3 act-2 | NFkB act STAT3ct | STAT1 act-2
COc1ccc(C2CC3(CC(C)(C)NC(=O)N3)Oc3cc(O)ccc32)cc1 (stereo unspecified) | -2 | i | -125 | 1.3 | 211* | 102 | 176* | 110 | 119
O=C1C2CC=C(Cl)CC2C(=O)N1CCc1c[nH]c2ccccc12 (stereo unspecified) | 3 | i | -43 | / | 141* | 97 | 149* | 103 | 87
N#C/C(=C\c1ccc(-c2ccc(C(=O)O)cc2)o1)c1nc2ccccc2[nH]1 | -33 | ? | -97 | i | 189* | 128 | 205* | 134* | 141*
CCc1ccc(OCC(=O)N/N=C2\CC(=O)c3ccccc32)cc1 | -2 | i | -58 | -1.8 | 146* | 102 | 128 | 110 | 117
O=c1oc2ccccc2c(O)c1/C=C1\C=Nc2ccccc21 | 6 | i | -76 | -2.1 | 161* | 95 | 152* | 104 | 90
N#C/C(=C\c1ccco1)Sc1nc2ccccc2s1 | -4 | i | -45 | -0.5 | 138* | 104 | 122 | 107 | 103
Cc1ccnc2nc(C(=O)Nc3nnc(-c4ccc(Cl)cc4)o3)nn12 | -11 | i | 6 | 2.4 | 103 | 108 | / | / | /
Cc1nn(C)c(C(=O)N2CCc3ccccc32)c1Cl | 11 | i | -48 | -0.19 | 144* | 90 | 113 | 102 | 93
Cc1ccc(C(=O)Nc2ccc(N3CCCC3)cc2)c(C)c1 | -4 | i | 19 | -0.051 | 92 | 103 | / | / | /
O=C(/C=C/c1ccc(S(=O)(=O)N2CCOCC2)cc1)NCc1ccccc1Cl | 8 | i | -13 | -0.98 | 111 | 93 | / | / | /
C/C(=N\NC(=O)CCCC(=O)O)c1c(-c2ccccc2)c2cc(Cl)ccc2[nH]c1=O | / | i | / | 0.83 | / | / | / | / | /
O=C(/C(=C(\[O-])c1ccccc1)[n+]1ccc2ccccc2c1)c1ccc(Cl)cc1 | 3 | i | -53 | 0.44 | 152* | 98 | 156* | 110 | 106
N#Cc1c(C(F)(F)F)cc(-c2ccc(Cl)c(Cl)c2)nc1SCCN1CCOCC1 | 12 | i | -62 | / | 160* | 89 | 146* | 103 | 91
O=S(=O)(c1ccc(Br)cc1)N1CCN(c2ccc3nnc(-c4ccccc4)n3n2)CC1 | -1 | i | -69 | / | 167* | 100 | 144* | 109 | 101
C=CCSc1nc2sc(-c3ccccc3)cc2c(=O)n1N | -2 | i | 25 | 0.22 | 83 | 102 | / | / | /
CCCCNC(=O)C(Cc1ccccc1)NS(=O)(=O)c1ccc2c(c1)c(=O)n(C)c(=O)n2C (stereo unspecified) | -4 | i | 0 | / | 107 | 103 | / | / | /
O=C1C(Cl)=C(N2CCN(c3ccccc3[N+](=O)[O-])CC2)C(=O)c2ccccc21 | -4 | i | -52 | 0.61 | 145* | 103 | 135* | 110 | 94
